# Assay results: ChEMBL document CHEMBL1212784, “Structure-microbicidal activity relationship of synthetic fragments derived from the antibacterial alpha-helix of human lactoferrin” (2010)
# Positions of bridges follow the written chain, without caps; N, C: chain ends. Non-standard residues stand in square brackets, D forms with d. Residues, ends and D or L forms follow the SMILES beside them. Nle = CCCC[C@H](N)C(=O)O; Orn = NCCC[C@H](N)C(=O)O
# Experiments:
# Staphylococcus aureus [1] = experiment: Antimicrobial activity against Staphylococcus aureus 1800 (CCUG 1800) incubation in bactopeptone; format: functional
# Outline: (§1)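 Microplate killing assay in 1% Bactopeptone (pH 7.0). Log-phase organisms (BHI overnight, 2 h subculture, 37°C, washed), final ~2 × 10^5 cells/ml, with twofold peptide dilutions, 37°C humid chamber 2 h (or 20 h where stated). 5 μl drops plated on blood agar overnight; MMC99 = lowest concentration giving ≥99% inoculum reduction; duplicates.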
# [2] = Antimicrobial activity against Escherichia coli O6 K5 incubation in bactopeptone; format: functional; outline: as §1
# Candida albicans [3] = experiment: Antimicrobial activity against Candida albicans ATCC […] incubation in bactopeptone; format: functional; settings: ATCC 64549; outline: as §1
# Candida albicans [4] = experiment: Antimicrobial activity against […] Candida albicans ATCC […] incubated in diluted brain heart infusion medium; format: functional; settings: ATCC 6454
# Outline: (§2)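 Log-phase cells (BHI overnight at 37°C with shaking, subcultured 2 h, washed) at about 2 × 10^5 cells/ml final, exposed to twofold peptide dilutions in duplicate or triplicate. Medium: BHIdil (1/100 of 3.4% BHI, pH 6.7–6.9) or 1% Bactopeptone (pH 7.0). 2 h at 37°C, humid. 5-μl drops plated on blood agar overnight for CFU. MMC99 is the lowest concentration giving ≥99% kill.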
# Staphylococcus aureus [5] = experiment: Antimicrobial activity against methicillin resistant Staphylococcus aureus MRS3525 incubated in diluted brain heart infusion medium; format: functional; outline: as §2
# [6] = Antimicrobial activity against Escherichia coli O6 K5 incubated in diluted brain heart infusion medium; format: functional
# Outline: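 Microplate assay in diluted BHI (1/100 of 3.4%, pH 6.7 to 6.9), log-phase cells at ~2 × 10^5 cells/ml, twofold peptide dilutions, 2 h at 37°C in humid chamber; drops plated on blood agar, CFU counted; MMC99 = minimum concentration giving ≥99% killing of inoculum; duplicates.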
# Staphylococcus aureus [7] = experiment: Antimicrobial activity against methicillin resistant Staphylococcus aureus MRS3525 incubated in bactopeptone; format: functional; outline: as §2
# Escherichia coli [8] = experiment: Antimicrobial activity against Escherichia coli O6 using in brain heart infusion medium(dil) after 2 hrs at 10 ug/ml; format: functional
# Outline: (§3)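 Single-concentration screen: log-phase organisms (~2 × 10^5 cells/ml) incubated 2 h at 37°C in diluted BHI (1/100 of 3.4%, pH 6.7 to 6.9) with 25 μg/ml peptide (10 μg/ml for E. coli O6 and C. albicans); viable counts on blood agar; scored as ≥99% killed or not; duplicates.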
# Candida albicans [9] = experiment: Antimicrobial activity against Candida albicans ATCC […] using in brain heart infusion medium(dil) after 2 hrs at 10 ug/ml; format: functional, ATCC 64549; outline: as §3
# Escherichia coli [10] = experiment: Antimicrobial activity against Escherichia coli O14 using in brain heart infusion medium(dil) after 2 hrs at 25 ug/ml; format: functional; outline: as §3
# Enterococcus faecalis = experiment: Antimicrobial activity against Enterococcus faecalis ATCC 19433 using in brain heart infusion medium(dil) after 2 hrs at 25 ug/ml; format: functional; outline: as §3
# Staphylococcus aureus [11] = experiment: Antimicrobial activity against Staphylococcus aureus 1800 (CCUG 1800) using in brain heart infusion medium(dil) after 2 hrs at 25 ug/ml; format: functional; outline: as §3
# Pseudomonas aeruginosa = experiment: Antimicrobial activity against Pseudomonas aeruginosa CCUG 551 using in brain heart infusion medium(dil) after 2 hrs at 25 ug/ml; format: functional; outline: as §3
# [12] = tested on: Staphylococcus epidermidis; experiment: Antimicrobial activity against Staphylococcus epidermidis CCUG 18000A using in brain heart infusion medium(dil) after 2 hrs at 25 ug/ml; format: functional; outline: as §3
# Klebsiella pneumoniae = experiment: Antimicrobial activity against Klebsiella pneumoniae CCUG 9997 using in brain heart infusion medium(dil) after 2 hrs at 25 ug/ml; format: functional; outline: as §3
MIC99 (Staphylococcus aureus [1]) [µg/mL],MIC99 [2] [µg/mL],MIC99 (Candida albicans [3]) [µg/mL],Molecule,MIC99 (Candida albicans [4]) [µg/mL],MIC99 (Staphylococcus aureus [5]) [µg/mL],MIC99 [6] [µg/mL],MIC99 (Staphylococcus aureus [7]) [µg/mL],other results
50,25,25,H-CFALKKAMKKVR-OH,–,–,–,–,–
–,–,–,H-CFQWQANMRKVR-OH,12,7,12,–,–
50,50,25,CCCC[C@H](NC(=O)[C@H](Cc1c[nH]c2ccccc12)NC(=O)[C@H](CCC(N)=O)NC(=O)[C@H](Cc1ccccc1)NC(=O)[C@@H](N)CS)C(=O)N[C@@H](CCCNC(=N)N)C(=O)N[C@@H](CC(N)=O)C(=O)N[C@@H](CCSC)C(=O)N[C@@H](CCCNC(=N)N)C(=O)N[C@@H](CCCCN)C(=O)N[C@H](C(=O)N[C@@H](CCCNC(=N)N)C(=O)O)C(C)C (H-CFQW[Nle]RNMRKVR-OH),–,–,–,–,–
25,25,25,H-CFQWKRNMRKVR-OH,–,–,–,–,–
–,–,–,H-EATKCFQWQRNMRKVR-OH,–,–,–,–,Activity (Escherichia coli [8]): >=99%; Activity (Candida albicans [9]): <99%; Activity (Escherichia coli [10]): <99%; Activity (Enterococcus faecalis): >=99%; Activity (Staphylococcus aureus [11]): >=99%; Activity (Pseudomonas aeruginosa): <99%; Activity [12]: >=99%; Activity (Klebsiella pneumoniae): <99%
12,12,12,H-CFQWKRAMRKVR-OH,–,–,–,–,–
100,> 100,> 200,CC[C@H](C)[C@H](NC(=O)[C@@H]1CSSC[C@H](NC(=O)[C@H](CCCCN)NC(=O)[C@@H](NC(=O)[C@H](C)NC(=O)[C@H](CCC(=O)O)NC(C)=O)[C@@H](C)O)C(=O)N[C@@H](Cc2ccccc2)C(=O)N[C@@H](C)C(=O)N[C@@H](Cc2c[nH]c3ccccc23)C(=O)N[C@@H](CCC(N)=O)C(=O)N[C@@H](CCCNC(=N)N)C(=O)N[C@@H](CC(N)=O)C(=O)N[C@@H](CCSC)C(=O)N[C@@H](CCCNC(=N)N)C(=O)N[C@@H](CCCCN)C(=O)N[C@@H](C(C)C)C(=O)N[C@@H](CCCNC(=N)N)C(=O)NCC(=O)N2CCC[C@H]2C(=O)N2CCC[C@H]2C(=O)N[C@@H](C(C)C)C(=O)N[C@@H](CO)C(=O)N1)C(=O)N[C@@H](CCCCN)C(=O)N[C@@H](CCCNC(=N)N)C(N)=O (Ac-EATKCFAWQRNMRKVRGPPVSCIKR-NH2; disulfide 5-22),–,–,–,–,–
–,–,–,H-FQWQRNMRKVR-OH,–,–,–,–,Activity (Escherichia coli [8]): <99%; Activity (Candida albicans [9]): <99%; Activity (Escherichia coli [10]): <99%; Activity (Enterococcus faecalis): <99%; Activity (Staphylococcus aureus [11]): >=99%; Activity (Pseudomonas aeruginosa): <99%; Activity [12]: <99%; Activity (Klebsiella pneumoniae): >=99%
50,25,25,CSCC[C@H](NC(=O)[C@H](CC(N)=O)NC(=O)[C@H](CCCNC(=N)N)NC(=O)[C@H](CCCN)NC(=O)[C@H](Cc1c[nH]c2ccccc12)NC(=O)[C@H](CCC(N)=O)NC(=O)[C@H](Cc1ccccc1)NC(=O)[C@@H](N)CS)C(=O)N[C@@H](CCCNC(=N)N)C(=O)N[C@@H](CCCCN)C(=O)N[C@H](C(=O)N[C@@H](CCCNC(=N)N)C(=O)O)C(C)C (H-CFQW[Orn]RNMRKVR-OH),–,–,–,–,–
50,50,50,CCCC[C@H](NC(=O)[C@H](CCCNC(=N)N)NC(=O)[C@H](CCC(N)=O)NC(=O)[C@H](Cc1c[nH]c2ccccc12)NC(=O)[C@H](CCC(N)=O)NC(=O)[C@H](Cc1ccccc1)NC(=O)[C@@H](N)CS)C(=O)N[C@@H](CCSC)C(=O)N[C@@H](CCCNC(=N)N)C(=O)N[C@@H](CCCCN)C(=O)N[C@H](C(=O)N[C@@H](CCCNC(=N)N)C(=O)O)C(C)C (H-CFQWQR[Nle]MRKVR-OH),–,–,–,–,–
–,–,–,H-CAQWQRNMRKVR-OH,12,7,12,–,–
50,100,37,CC[C@H](C)[C@H](NC(=O)[C@@H]1CSSC[C@H](NC(=O)[C@H](CCCCN)NC(=O)[C@@H](NC(=O)[C@H](C)NC(=O)[C@H](CCC(=O)O)NC(C)=O)[C@@H](C)O)C(=O)N[C@@H](Cc2ccccc2)C(=O)N[C@@H](CCC(N)=O)C(=O)N[C@@H](Cc2c[nH]c3ccccc23)C(=O)N[C@@H](CCC(N)=O)C(=O)N[C@@H](CCCNC(=N)N)C(=O)N[C@@H](C)C(=O)N[C@@H](CCSC)C(=O)N[C@@H](CCCNC(=N)N)C(=O)N[C@@H](CCCCN)C(=O)N[C@@H](C(C)C)C(=O)N[C@@H](CCCNC(=N)N)C(=O)NCC(=O)N2CCC[C@H]2C(=O)N2CCC[C@H]2C(=O)N[C@@H](C(C)C)C(=O)N[C@@H](CO)C(=O)N1)C(=O)N[C@@H](CCCCN)C(=O)N[C@@H](CCCNC(=N)N)C(N)=O (Ac-EATKCFQWQRAMRKVRGPPVSCIKR-NH2; disulfide 5-22),–,–,–,–,–
–,–,–,H-ATKCFQWQRNMRKVR-OH,–,–,–,–,Activity (Escherichia coli [8]): >=99%; Activity (Candida albicans [9]): >=99%; Activity (Escherichia coli [10]): >=99%; Activity (Enterococcus faecalis): >=99%; Activity (Staphylococcus aureus [11]): >=99%; Activity (Pseudomonas aeruginosa): >=99%; Activity [12]: >=99%; Activity (Klebsiella pneumoniae): >=99%
–,–,–,H-QWQRNMRKVR-OH,–,–,–,–,Activity (Escherichia coli [8]): <99%; Activity (Candida albicans [9]): <99%; Activity (Escherichia coli [10]): <99%; Activity (Enterococcus faecalis): <99%; Activity (Staphylococcus aureus [11]): <99%; Activity (Pseudomonas aeruginosa): <99%; Activity [12]: <99%; Activity (Klebsiella pneumoniae): <99%
25,12,50,CC[C@H](C)[C@H](NC(=O)[C@@H]1CSSC[C@H](NC(=O)[C@H](CCCCN)NC(=O)[C@@H](NC(=O)[C@H](C)NC(=O)[C@H](CCC(=O)O)NC(C)=O)[C@@H](C)O)C(=O)N[C@@H](Cc2ccccc2)C(=O)N[C@@H](CCC(N)=O)C(=O)N[C@@H](Cc2c[nH]c3ccccc23)C(=O)N[C@@H](CCCCN)C(=O)N[C@@H](CCCNC(=N)N)C(=O)N[C@@H](CC(N)=O)C(=O)N[C@@H](CCSC)C(=O)N[C@@H](CCCNC(=N)N)C(=O)N[C@@H](CCCCN)C(=O)N[C@@H](C(C)C)C(=O)N[C@@H](CCCNC(=N)N)C(=O)NCC(=O)N2CCC[C@H]2C(=O)N2CCC[C@H]2C(=O)N[C@@H](C(C)C)C(=O)N[C@@H](CO)C(=O)N1)C(=O)N[C@@H](CCCCN)C(=O)N[C@@H](CCCNC(=N)N)C(N)=O (Ac-EATKCFQWKRNMRKVRGPPVSCIKR-NH2; disulfide 5-22),–,–,–,–,–
50,25,25,CSCC[C@H](NC(=O)[C@H](CCCN)NC(=O)[C@H](CCCNC(=N)N)NC(=O)[C@H](CCC(N)=O)NC(=O)[C@H](Cc1c[nH]c2ccccc12)NC(=O)[C@H](CCC(N)=O)NC(=O)[C@H](Cc1ccccc1)NC(=O)[C@@H](N)CS)C(=O)N[C@@H](CCCNC(=N)N)C(=O)N[C@@H](CCCCN)C(=O)N[C@H](C(=O)N[C@@H](CCCNC(=N)N)C(=O)O)C(C)C (H-CFQWQR[Orn]MRKVR-OH),–,–,–,–,–
25,50,25,H-CFAWKRNMRKVR-OH,–,–,–,–,–

Molecule,MIC99 (Staphylococcus aureus [1]) [µg/mL],MIC99 [2] [µg/mL],MIC99 (Candida albicans [3]) [µg/mL],MIC99 (Candida albicans [4]) [µg/mL],MIC99 (Staphylococcus aureus [5]) [µg/mL],MIC99 [6] [µg/mL],MIC99 (Staphylococcus aureus [7]) [µg/mL],other results
H-CFQWQRNMRAVR-OH,–,100,> 100,25,3.5,12,> 100,–
H-CFQWQRAMRKVR-OH,–,25,25,6,3.5,6,50,–
H-CFQAQRNMRKVR-OH,–,> 100,> 100,12,14,25,> 100,–
H-CFQWQRNMRKAR-OH,–,50,50,25,3.5,12,> 100,–
H-CFQWQRNARKVR-OH,–,50,50,25,3.5,12,> 100,–
H-CFAWQRNMRKVR-OH,–,50,25,6,3.5,6,100,–
H-AFQWQRNMRKVR-OH,–,> 100,> 100,12,14,> 25,> 100,–
H-CFQWQRNMRKVA-OH,–,> 100,> 100,25,7,12,> 100,–
H-CFQWQRNMAKVR-OH,–,> 100,> 100,25,7,25,> 100,–
H-CFQWARNMRKVR-OH,–,50,50,12,3.5,12,100,–
